# In PubChem BioAssay AID743061 (The Scripps Research Institute Molecular Screening Center, 2013):
# “And” between values parts separate entries of the source, which are not always exact repeats. Equal entries are not always repeated.
# Target: Methionine--tRNA ligase, mitochondrial (Homo sapiens) (UniProt Q96GW9)
# Experiment: human mtMetRS tRNA charging inhibition – biochemical, radioactivity, round 1, selectivity assay for T. brucei MetRS inhibitor project, late-stage follow-up (AID 743061);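 note: 0% = DMSO with full reaction and 100% = DMSO wells lacking tRNA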
# Settings: recombinant human mtMetRS, [3H]Met tRNA charging, at 1 µM, stronger effect = higher value
# Outline: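 Material – recombinant human mitochondrial methionyl-tRNA synthetase (MetRS) · Input – 13 nM enzyme · Also added – 240 nM [3H]methionine with bulk E. coli tRNA acceptor · Compound dosing – 10 and 1 µM · Schedule – 15 min preincubation, 1 h reaction, room temperature · Detection – scintillation counts of TCA-precipitated charged tRNA on filters · Benchmarks – high DMSO, low without tRNA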
row,SMILES,inhibition
1,CCc1ccc2[nH]c3nc(SCC(=O)NCc4cccc(OC)c4)nnc3c2c1,-1.1%
2,CC(C)c1nc2ccc(C(=O)N(C)CCc3nc4ccc(F)cc4[nH]3)cc2o1,-1.54%
3,COc1ccc(NC(=O)CSc2nnc3c4cc(C)ccc4n(C)c3n2)cc1,-0.75%
4,O=C(Nc1ccc(F)c(Cl)c1)C1CC(=O)n2c(nc3ccccc32)N1 (centres undefined),-11.1% and -0.44%
5,Brc1cnc2nc(SCc3nc4ccccc4[nH]3)[nH]c2c1,-21.5%
6,Cc1ccc(C(=O)NCCc2nc3ccccc3[nH]2)cc1[N+](=O)[O-],0.93%
7,O=C(CCC(=O)Nc1cccc([N+](=O)[O-])c1)NN=Cc1cccs1,-28.9%
8,CCC(=O)c1cn(CC(=O)Nc2cccc(C(F)(F)F)c2)c2ccccc12,-18.3%
9,O=C(NCc1nc2ccccc2[nH]1)C1=C[C@H](c2ccc(Br)cc2)C[C@H](OCc2ccc(CO)cc2)O1,0.59%
10,O=C(Cn1cc(C(=O)C2CC2)c2ccccc21)Nc1cccc(C(F)(F)F)c1,0.73%
11,O=C(NCCc1nc2ccccc2[nH]1)c1ccc(Cl)cc1Cl,16.4%
12,Cc1cccc(NC(=O)C2CC(=O)n3c(nc4ccccc43)N2)c1 (centres undefined),10.7%
13,Cc1ccc(CNC(=O)CSc2nnc3c(n2)[nH]c2ccc(C)cc23)cc1,1.77%
14,O=C(NCc1nc2ccccc2[nH]1)C1=C[C@H](c2ccc3c(c2)OCO3)C[C@H](OCCCCO)O1,-10.7%
15,COc1ccccc1NC(=O)CSc1nnc2c(n1)[nH]c1ccc(C)cc12,-3.56%
16,COc1ccc2[nH]c3nc(SCC(=O)Nc4ccc5c(c4)OCO5)nnc3c2c1,14.3%
17,O=C(Cn1cc(C(=O)C(=O)N2CCOCC2)c2ccccc21)NCc1ccccc1,-5.05%

row,SMILES,inhibition
1,CCCCn1c(CCNC(=O)c2ccc(F)cc2)nc2ccccc21,3.64%
2,O=C(NCc1nc2ccccc2[nH]1)C1=C[C@@H](c2csc3ccccc23)C[C@@H](OCCCCO)O1,-15%
3,O=C(CSc1nnc2c(n1)[nH]c1ccc(Br)cc12)NCc1ccccc1,-0.52%
4,O=C(CC=NOCc1ccc([N+](=O)[O-])cc1)Nc1ccc(Br)cc1,-22.4%
5,COc1ccc(CCN(C(=O)c2cccc(F)c2)C2CC(=O)N(c3ccc(Br)cc3)C2=O)cc1 (centres undefined),-8.56%
6,O=C(Cn1cc(C(=O)C(=O)N2CCOCC2)c2ccccc21)NCC1CCCO1 (centres undefined),-9.17%
7,Cc1ccc2[nH]c3nc(SCC(=O)Nc4ccc(C(F)(F)F)cc4)nnc3c2c1,-10%
8,CN(CC(=O)Nc1ccc(Cl)cc1)C(=O)c1ccc(-n2cncn2)c([N+](=O)[O-])c1,-36.7%
9,CN(Cc1cc(Cl)cc(Cl)c1)[C@H]1C[C@H]2c3[nH]c4ccccc4c3CCN2C(=O)[C@H]1CO,14%
10,COc1ccc(CCN(C(=S)Nc2ccccc2)C2CC(=O)N(c3ccc(Cl)cc3)C2=O)cc1 (centres undefined),10.6%
11,COc1ccc(NC(=O)C2CC(=O)n3c(nc4ccccc43)N2)cc1 (centres undefined),-2.67%
12,Oc1c(Cl)cc(Cl)cc1CNc1nc2ccccc2[nH]1,-0.2%
13,CC(CC(=O)Nc1cccc(Br)c1)=NNC(=O)c1ccc(O)cc1O,-24.6%
14,O=C(C(=O)N1CCOCC1)c1cn(CC(=O)N2CCCc3ccccc32)c2ccccc12,8.2%
15,CN1CC(=O)N2C(c3cccc([N+](=O)[O-])c3)c3[nH]c4ccccc4c3C[C@H]2C1=O (some centres undefined),-17.1%
16,O=C(Cn1cc(C(=O)C(=O)N2CCOCC2)c2ccccc21)Nc1cccc(C(F)(F)F)c1,-22.4%
17,Cc1ccc(C(=O)NCCc2nc3ccccc3[nH]2)cc1C,1.34%
